According to ChEMBL document CHEMBL3877241 (J Med Chem, 2016):
Calls of active or inactive are those of the source. No cut-off for these calls is given here.

Columns and labels:
[1] = system: MOLM-14; test: Induction of apoptosis in human MOLM14 cells assessed as live cells at 1 uM after 48 hrs by Annexin-V FITC/propidium iodide staining based flow cytometry (reference value: 94 to 94.1%); assay type: functional
Summary of the method: (§1)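 MOLM-14 cells treated 48 h at the stated concentrations; doxorubicin as positive control. Stained with Annexin V-FITC and propidium iodide and analysed by flow cytometry (at least 10,000 events). Gated quadrants: Annexin V−/PI− viable, Annexin V+/PI− early apoptotic, Annexin V+/PI+ late apoptotic.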

[2] = system: MOLM-14; test: Induction of apoptosis in human MOLM14 cells assessed as early apoptotic cells at 1 uM after 48 hrs by Annexin-V FITC/propidium iodide staining based flow cytometry (reference value: 3.6 to 3.7%); assay type: functional; summary of the method: as §1
[3] = system: MOLM-14; test: Induction of apoptosis in human MOLM14 cells assessed as late apoptotic cells at 1 uM after 48 hrs by Annexin-V FITC/propidium iodide staining based flow cytometry (reference value: 2.1 to 2.2%); assay type: functional; summary of the method: as §1
[4] = system: MOLM-14; test: Induction of apoptosis in human MOLM14 cells assessed as necrotic cells at 1 uM after 48 hrs by Annexin-V FITC/propidium iodide staining based flow cytometry (reference value: 0.1%); assay type: functional; summary of the method: as §1
[5] = Antiproliferative activity against human MDA-MB-231 cells after 72 hrs by MTT assay; assay type: functional, cell-based; settings: MDA-MB-231, 72 h
[6] = Antiproliferative activity against human HCT116 cells after 72 hrs by MTT assay; assay type: functional, cell-based; settings: HCT-116, 72 h
Summary of the method: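 MTT viability after 72 h exposure. Cells seeded at 2500/well and left 24 h before compound addition; DMSO at 0.5% v/v final. MTT added in FBS-free medium for 3 h at 37 °C, formazan dissolved in DMSO, absorbance read at 570 nm. IC50 from a sigmoidal fit of % viability vs log concentration; triplicates on separate occasions using two different stock solutions.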

[7] = Antiproliferative activity against human PC3 cells after 72 hrs by MTT assay; assay type: functional, cell-based; settings: PC-3, 72 h
[8] = Antiproliferative activity against human MCF7 cells after 72 hrs by MTT assay; assay type: functional, cell-based; settings: MCF7, 72 h
[9] = Antiproliferative activity against human HCT116 cells after 48 hrs by CellTiter-Glo assay; assay type: functional, cell-based; settings: HCT-116, 48 h
[10] = Antiproliferative activity against human PC3 cells after 48 hrs by CellTiter-Glo assay; assay type: functional, cell-based; settings: PC-3, 48 h
[11] = Antiproliferative activity against human MCF7 cells after 48 hrs by CellTiter-Glo assay; assay type: functional, cell-based; settings: MCF7, 48 h
[12] = Antiproliferative activity against human HL60 cells; assay type: functional, cell-based; settings: HL-60
[13] = cells; assay type: functional, cell-based; settings: Homo sapiens, HEL 92.1.7, 36 h
[14] = Antiproliferative activity against human Jurkat cells; assay type: functional, cell-based
[15] = Antiproliferative activity against HEL 92.1.7 cells harboring JAK2 V617F mutant after 48 hrs by CellTiter-Glo assay; assay type: functional, cell-based; settings: Homo sapiens, HEL 92.1.7, 48 h
[16] = Antiproliferative activity against human Jurkat cells after 48 hrs by CellTiter-Glo assay; assay type: functional, cell-based
[17] = Antiproliferative activity against human KMS-12-BM cells after 48 hrs by CellTiter-Glo assay; assay type: functional, cell-based
[18] = Antiproliferative activity against human OPM2 cells after 48 hrs by CellTiter-Glo assay; assay type: functional, cell-based; settings: OPM-2, 48 h
Summary of the method: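 OPM2 grown in RPMI 1640 with 10% FBS and penicillin/streptomycin at 37 °C, 5% CO2. Treated at 25,000 cells/well in triplicate for 48 h. Viability read by CellTiter-Glo luminescence. IC50 taken from a sigmoidal fit of % viability vs log concentration.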

[19] = Antiproliferative activity against human KG1 cells after 48 hrs by CellTiter-Glo assay; assay type: functional, cell-based; settings: KG-1, 48 h
[20] = Antiproliferative activity against human MOLM14 cells harboring FLT3-ITD mutant after 48 hrs by CellTiter-Glo assay; assay type: functional, cell-based; settings: MOLM-14, 48 h
[21] = Antiproliferative activity against human NKYS cells after 48 hrs by CellTiter-Glo assay; assay type: functional, cell-based
[22] = Antiproliferative activity against human KHYG cells after 48 hrs by CellTiter-Glo assay; assay type: functional, cell-based
[23] = Antiproliferative activity against mouse TAMH cells after 24 hrs by CellTiter-Glo assay; assay type: ADME, cell-based
[24] = target: T1, Tyrosine-protein kinase JAK2 (Homo sapiens, UniProt O60674); test: Inhibition of JAK2 in IL-6-stimulated human KMS-12-BM cells assessed as suppression of STAT3 phosphorylation at TY705 residue at 2 uM pretreated for 3 hrs followed by IL-6 stimulation by immunoblot method
T1 sequence (O60674 whole entry): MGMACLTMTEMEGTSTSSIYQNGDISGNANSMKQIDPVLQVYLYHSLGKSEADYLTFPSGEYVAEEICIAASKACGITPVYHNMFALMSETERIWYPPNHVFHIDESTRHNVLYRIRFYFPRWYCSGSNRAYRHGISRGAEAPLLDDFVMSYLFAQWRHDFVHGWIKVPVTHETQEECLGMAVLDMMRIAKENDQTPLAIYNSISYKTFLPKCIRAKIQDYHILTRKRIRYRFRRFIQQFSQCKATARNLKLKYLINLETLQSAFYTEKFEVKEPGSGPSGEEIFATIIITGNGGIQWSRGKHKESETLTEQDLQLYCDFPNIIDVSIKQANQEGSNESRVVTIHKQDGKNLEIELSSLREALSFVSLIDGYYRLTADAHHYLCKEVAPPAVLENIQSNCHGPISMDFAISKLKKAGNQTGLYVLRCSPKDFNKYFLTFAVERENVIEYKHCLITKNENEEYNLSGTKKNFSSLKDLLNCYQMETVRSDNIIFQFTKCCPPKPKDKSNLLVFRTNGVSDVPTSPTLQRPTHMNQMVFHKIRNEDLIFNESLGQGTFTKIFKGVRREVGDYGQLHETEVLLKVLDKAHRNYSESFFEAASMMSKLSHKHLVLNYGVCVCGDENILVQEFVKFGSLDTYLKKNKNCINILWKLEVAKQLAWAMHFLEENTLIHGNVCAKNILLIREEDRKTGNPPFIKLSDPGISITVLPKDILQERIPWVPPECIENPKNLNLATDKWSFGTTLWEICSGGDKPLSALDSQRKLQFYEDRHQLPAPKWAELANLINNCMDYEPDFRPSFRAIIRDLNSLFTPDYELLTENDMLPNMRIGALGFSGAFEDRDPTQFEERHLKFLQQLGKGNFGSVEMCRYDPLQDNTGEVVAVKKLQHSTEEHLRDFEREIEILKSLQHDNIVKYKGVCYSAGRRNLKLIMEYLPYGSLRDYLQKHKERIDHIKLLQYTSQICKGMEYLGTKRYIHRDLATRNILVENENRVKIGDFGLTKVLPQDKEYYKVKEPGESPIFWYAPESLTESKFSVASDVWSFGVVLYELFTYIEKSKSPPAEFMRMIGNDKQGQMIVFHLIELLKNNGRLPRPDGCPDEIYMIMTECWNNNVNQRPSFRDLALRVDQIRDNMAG
Summary of the method: (§2)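 KMS-12-BM or MOLM-14 cells pretreated with compound for 3 h, then stimulated with IL-6 (10 ng/mL) for 15 min. Lysates immunoblotted for p-STAT3 (Y705) and re-probed for total STAT3. Reference JAK2 inhibitor used at 2 μM in KMS-12-BM and 0.1 μM in MOLM-14.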

[25] = target: T1, Tyrosine-protein kinase JAK2; test: Inhibition of JAK2 in IL-6-stimulated human MOLM14 cells assessed as suppression of STAT3 phosphorylation at TY705 residue at 0.1 uM pretreated for 3 hrs followed by IL-6 stimulation by immunoblot method; assay type: cell-based; settings: MOLM-14; summary of the method: as §2
[26] = system: Tyrosine-protein kinase JAK2 (Homo sapiens), O60674 [V617F]; test: Induction of JAK2 V617F mutant phosphorylation at Y1007/8 residues in HEL 92.1.7 cells after 1 hr by immunoblot method; assay type: cell-based
Chain of Tyrosine-protein kinase JAK2 (Homo sapiens), O60674 [V617F] (O60674 whole entry V617F): as the sequence (O60674 whole entry) above, with V617F counted along it
Summary of the method: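 HEL92.1.7 cells seeded at 5x10^5/mL and treated 1 h at 0, 0.1, 0.5 and 1 μM. Lysed in RIPA with phosphatase/protease inhibitors, run on 10% SDS-PAGE and blotted to PVDF. Probed for acetyl-tubulin, acetyl-H3 (Lys9/Lys14), p-JAK2 (Y1007/1008) and p-STAT5 (Tyr694); membranes re-probed for tubulin, H3, JAK2 and STAT5. Quantified by densitometry.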

COc1cccc2c1C(=O)c1c(O)c3c(c(O)c1C2=O)C[C@@](O)(C(=O)CO)C[C@@H]3O[C@H]1C[C@H](N)[C@H](O)[C@H](C)O1 [DOXORUBICIN]
Activity [1]: 0.8% | Activity [2]: 38.8% | Activity [3]: 59.9% | Activity [4]: 0.4%

C1=N/C2=N/c3ccc(OCCN4CCCC4)c(c3)COC/C=C/COCc3cccc(c3)C(=C1)N2 [PACRITINIB]
IC50 [5]: 2.43 µM | IC50 [6]: 0.88 µM | IC50 [7]: 2.41 µM | IC50 [8]: 0.29 µM | IC50 [9]: 1.69 µM | IC50 [10]: 0.77 µM | IC50 [11]: 0.85 µM | IC50 [12]: 1.78 µM | IC50 [13]: 1.17 µM | IC50 [14]: 1.09 µM | IC50 [15]: 1.73 µM | IC50 [16]: 0.839 µM | IC50 [17]: 0.75 µM | IC50 [18]: 1.21 µM | IC50 [19]: 1.48 µM | IC50 [20]: 0.079 µM | IC50 [21]: 1.6 µM | IC50 [22]: 1.24 µM | IC50 [23]: 3.68 µM | inhibition [24]: Active | inhibition [25]: Active | Activity [26]: Active
